Test results taken from ChEMBL document CHEMBL6177916, “Synthesis, in silico and bio-evaluation studies of new isothiocyanate derivatives with respect to COX inhibition and H2S release profiles” (RSC Med Chem, 2025).
Active and inactive are the calls of the source. The rule behind the calls is not given here.

Assays:
RAW264.7 [1] = test: Antiinflammatory activity against LPS induced mouse RAW264.7 cells assessed as decrease in cell viability at 10 to 20 uM relative to control; type: functional; details: dose 10-20 µM
In short: (§1)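 RAW 264.7 murine macrophages were seeded at 4 × 10^5 cells per mL and grown 24 h at 37 °C. They were then stimulated with 1 μg mL−1 LPS, with or without compound (DMSO-dissolved) at 10 and 20 μM, for 24 h. MTT was added for 2 h, formazan was dissolved in DMSO, and A570/620 was read. Controls were no inhibitor/no LPS and LPS alone, with comparisons made against LPS alone. Data are ≥3 biological replicates, mean ± SEM, one-way ANOVA with Dunnett.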

RAW264.7 [2] = test: Cytotoxicity against mouse RAW264.7 cells assessed as cell viability at 10 to 20 uM measured after 24 hrs by MTT assay; type: functional, cell-based; details: dose 10-20 µM; in short: as §1
[3] = Induction of H2S release in PBS at pH 7.4 at 100 uM measured over 4 hrs by microplate reader based analysis; type: functional
In short: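 Compounds (DMSO-dissolved) were diluted to 100 μM final in phosphate buffer, pH 7.4, containing 1 mM L-cysteine. This was combined with a detection mix of N,N-dimethyl-1,4-phenylenediamine sulfate (20 mM) plus 1% w/v Zn(OAc)2, reacted with 30 mM FeCl3. A670 was read every 5 min until no meaningful increase was seen.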

[4] = target: T1, Prostaglandin G/H synthase 2 (Homo sapiens, UniProt P35354); test: Inhibition of human recombinant COX-2 using arachidonic acid as substrate at 10 uM preincubated for 10 mins followed by substrate addition and measured after 30 secs
T1 sequence (P35354 whole entry): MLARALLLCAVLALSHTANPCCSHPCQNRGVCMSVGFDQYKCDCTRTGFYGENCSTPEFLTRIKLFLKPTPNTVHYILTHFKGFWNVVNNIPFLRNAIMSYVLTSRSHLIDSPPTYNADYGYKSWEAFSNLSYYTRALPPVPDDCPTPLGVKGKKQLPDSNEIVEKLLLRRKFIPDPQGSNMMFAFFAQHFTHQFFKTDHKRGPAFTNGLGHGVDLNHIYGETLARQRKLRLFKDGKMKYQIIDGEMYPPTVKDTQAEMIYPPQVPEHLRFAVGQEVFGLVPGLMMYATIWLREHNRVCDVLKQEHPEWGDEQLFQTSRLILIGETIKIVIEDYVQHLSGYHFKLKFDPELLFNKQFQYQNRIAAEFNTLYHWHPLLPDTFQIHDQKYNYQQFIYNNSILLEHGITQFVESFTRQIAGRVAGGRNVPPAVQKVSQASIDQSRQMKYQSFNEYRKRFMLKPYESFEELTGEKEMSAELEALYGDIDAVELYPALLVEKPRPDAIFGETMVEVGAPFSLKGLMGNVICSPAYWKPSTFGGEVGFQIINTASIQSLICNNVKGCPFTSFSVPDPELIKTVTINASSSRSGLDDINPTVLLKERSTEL

SMILES | Activity (RAW264.7 [1]) | Activity (RAW264.7 [2]) | Activity [3] | IC50 [4]
N#Cc1cc(CCO)ccc1N=C=S | <80% | inactive | 35.7 µM | –
O=C(OCCc1ccc(N=C=S)cc1)c1ccccc1 | <80% | inactive | 11.3 µM | –
C[S+]([O-])CCCCN=C=S (configuration not stated) [SULFORAPHANE] | – | – | 43.5 µM | 6.35 µM
COc1ccc(C(=O)OCCc2ccc(N=C=S)cc2)cc1 | – | inactive | 11.2 µM | –
O=C(OCCc1ccc(N=C=S)cc1)c1ccc([N+](=O)[O-])cc1 | <80% | inactive | 11.5 µM | –
OCCc1ccc(N=C=S)c(Br)c1 | <80% | inactive | 35.5 µM | –
CC(C)CC(=O)OCCc1ccc(N=C=S)cc1 | – | inactive | 11.7 µM | –
O=C(OCCc1ccc(N=C=S)cc1)c1ccc(F)cc1 | – | – | 10.9 µM | –
OCCc1ccc(N=C=S)cc1 | <80% | inactive | 36.8 µM | –
